Assay results gathered from unrelated publications.
Protocols differ between the studies behind these lines.

For `CN[C@H]1CCCN(c2ccc(Nc3cc(NC4CC4)n4ncc(C#N)c4n3)cc2NC(C)=O)C1`, the kinetic solubility was 54 µg/mL (shake flask; PBS; 24 h; pH 7.4; 22 °C).
With `Fc1ccc(Nc2c(-c3ccccn3)nc3ccc(C4CC4)cn23)cc1` the kinetic solubility was 3 µM (aqueous buffer; 24 h).
`CCOC(=O)NS(=O)(=O)c1sc(CC(C)C)cc1-c1ccc2c(c1)CN(C(C)=O)C2` has a kinetic solubility of 35 µM (aqueous buffer; pH 7.4; 37 °C).
`CC(=O)Nc1cc(Nc2cc(NC3CC3)n3ncc(C#N)c3n2)ccc1N[C@@H]1CCCOC1` has a kinetic solubility of 2.4 µg/mL (shake flask; PBS; 24 h; pH 7.4; 22 °C).
`CNC(=O)[C@H](Cc1c[nH]cn1)NC(=O)CN(CC(=O)O)Cc1ccccc1` gave a kinetic solubility of 151 µM (PBS; 24 h; pH 7.4).
The kinetic solubility of `CCc1cnc2c(c1)[C@@H](N1CCOc3c(cc(Cn4ccnc4)cc3-c3cn(C)nc3C(F)(F)F)C1=O)CCC2` is reported as 74 µM (PBS; 1 h; pH 7.4).
`CN[C@@H]1CCN(c2ccc(Nc3cc(NC4CC4)n4ncc(C#N)c4n3)cc2NC(C)=O)C1` has a kinetic solubility of 64 µg/mL (shake flask; PBS; 24 h; pH 7.4; 22 °C).
With `CCOC(=O)NS(=O)(=O)c1sc(CC(C)C)cc1-c1ccc2c(c1)CN(C(=O)OCC)C2` the kinetic solubility was 58 µM (aqueous buffer; pH 7.4; 37 °C).
For `CCCC#Cc1ccc([C@@H](CO)C(=O)N[C@H](C)c2ccccc2)cc1`, the kinetic solubility was 7.4 µM (PBS; pH 7.4).
For `Cc1cc(Nc2ccc(S(F)(F)(F)(F)F)cc2)n2ccnc2n1`, the kinetic solubility was greater than 285 µM (simulated gastric fluid; pH 2; acidic).
The kinetic solubility of `O=C(O)CN(CCCc1ccccc1)CC(=O)N[C@@H](Cc1c[nH]cn1)C(=O)NCc1ccccc1` is reported as 179 µM (PBS; 24 h; pH 7.4).
`CCCCOC(=O)NS(=O)(=O)c1sc(CC(C)C)cc1-c1ccc(OC(F)(F)F)c(Cn2ccnc2)c1` has a kinetic solubility of 52 µM (aqueous buffer; pH 7.4; 37 °C).
The kinetic solubility of `C=CC(=O)Nc1cc(Nc2nccc(Nc3cc(Cl)c(F)cc3C(C)(C)O)n2)c(OC)cc1N1CC[C@@H](N(C)C)C1` is reported as 616 µM (aqueous buffer; pH 7.4).
For `CNC(=O)[C@H](Cc1c[nH]cn1)NC(=O)CN(CCCc1ccccc1)CC(=O)O`, the kinetic solubility was 170 µM (PBS; 24 h; pH 7.4).
`CC(=O)Nc1cc(Nc2cc(NC3CC3)n3ncc(C#N)c3n2)ccc1N(C)[C@@H]1CCOC1` gave a kinetic solubility of 25 µg/mL (shake flask; PBS; 24 h; pH 7.4; 22 °C).
For `Cc1cc(Nc2ccc(C(F)(F)F)cc2)c2ccccc2n1`, the kinetic solubility was 83 µM (PBS; pH 6.5).
`CCCCOC(=O)NS(=O)(=O)c1sc(CC(C)C)cc1-c1ccc2c(c1)CCN(C(C)=O)C2` gave a kinetic solubility of 45 µM (aqueous buffer; pH 7.4; 37 °C).
`CC(=O)Nc1cc(Nc2cc(NC3CC3)n3ncc(C#N)c3n2)ccc1N(C)C[C@@H]1CCCN1` has a kinetic solubility of 68 µg/mL (shake flask; PBS; 24 h; pH 7.4; 22 °C).
The kinetic solubility of `Cc1noc([C@H](Cc2c[nH]cn2)NC(=O)CN(CCCc2ccccc2)CC(=O)O)n1` is reported as 198 µM (PBS; 24 h; pH 7.4).
`CC(=O)Nc1cc(Nc2cc(NC3CC3)n3ncc(C#N)c3n2)ccc1N(C)CC1COC1` has a kinetic solubility of 0.2 µg/mL (shake flask; PBS; 24 h; pH 7.4; 22 °C).
For `COC(=O)CN(CCCc1ccccc1)CC(=O)N[C@@H](Cc1c[nH]cn1)c1nc(C)no1`, the kinetic solubility was 172 µM (PBS; 24 h; pH 7.4).
